The source made the active and inactive calls. The rule behind the calls is not given here.
Columns and labels:
M21 [1] = assay: Antiproliferative activity against human M21 cells assessed as cell growth inhibition after 48 hrs by sulforhodamine B assay; type: functional, cell-based; details: M21, 48 h
Method in brief: (§1)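 NCI-style SRB screen with minor changes. Cells seeded per well in DMEM with 5% FBS: HT-29 4.0 x 10^3, M21 3.0 x 10^3, MCF-7 2.5 x 10^3, HT-1080 2.5 x 10^3. After 24 h, serially diluted drug was added at 50 µM to 1 nM final, DMSO <0.5%, for 48 h. Fixed with cold TCA, stained with SRB, read at 530–568 nm against plates fixed on treatment day. At least two experiments in triplicate, CV <10%.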

[2] = target: T1, Tubulin beta (Homo sapiens) (UniProt P68371+Q9H4B7+Q13509+P04350+Q3ZCM7+P07437+Q13885+Q9BVA1+Q9BUF5+A6NNZ2); assay: Inhibition of N,N-ethylene-bis(iodoacetamide) binding to Tubulin beta colchicines-binding site in human M21 cells assessed as adduct formation at 910 nM by Western blot analysis; type: cell-based
[3] = Antiproliferative activity against human HT1080 cells assessed as cell growth inhibition after 48 hrs by sulforhodamine B assay; type: functional, cell-based; details: HT-1080, 48 h
M21 [4] = assay: Induction of cell cycle arrest in human M21 cells assessed as cells accumulation at G0/G1 phase at 46 nM after 24 hrs by flow cytometry (reference value: 54.5%); type: functional
[5] = target: T1, Tubulin beta (Homo sapiens); assay: Inhibition of N,N-ethylene-bis(iodoacetamide) binding to Tubulin beta colchicines-binding site in human M21 cells assessed as adduct formation at 2500 nM by Western blot analysis; type: cell-based
M21 [6] = assay: Induction of cell cycle arrest in human M21 cells assessed as cells accumulation at G2/M phase at 46 nM after 24 hrs by flow cytometry (reference value: 22.1%); type: functional
[7] = target: T1, Tubulin beta (Homo sapiens); assay: Inhibition of N,N-ethylene-bis(iodoacetamide) binding to Tubulin beta colchicines-binding site in human M21 cells assessed as adduct formation at 410 nM by Western blot analysis; type: cell-based
M21 [8] = assay: Induction of microtubule depolymerization and cytoskeleton disruption in human M21 cells at 46 nM after 16 hrs by immunofluorescence assay
HT-29 = assay: Antiproliferative activity against human HT-29 cells assessed as cell growth inhibition after 48 hrs by sulforhodamine B assay; type: functional, cell-based; details: HT-29, 48 h; method in brief: as §1
M21 [9] = assay: Induction of cell cycle arrest in human M21 cells assessed as cells accumulation at S phase at 46 nM after 24 hrs by flow cytometry (reference value: 22.2%); type: functional
MCF7 = assay: Antiproliferative activity against human MCF7 cells assessed as cell growth inhibition after 48 hrs by sulforhodamine B assay; type: functional, cell-based; details: MCF7, 48 h; method in brief: as §1
M21 [10] = assay: Induction of cell cycle arrest in human M21 cells assessed as cells accumulation at subG1 phase at 46 nM after 24 hrs by flow cytometry (reference value: 1.2%); type: functional
M21 [11] = assay: Induction of cell cycle arrest in human M21 cells assessed as cells accumulation at S phase at 10 nM after 24 hrs by flow cytometry (reference value: 22.2%); type: functional
M21 [12] = assay: Induction of cell cycle arrest in human M21 cells assessed as cells accumulation at G2/M phase at 10 nM after 24 hrs by flow cytometry (reference value: 22.1%); type: functional
M21 [13] = assay: Induction of cell cycle arrest in human M21 cells assessed as cells accumulation at G0/G1 phase at 10 nM after 24 hrs by flow cytometry (reference value: 54.5%); type: functional
M21 [14] = assay: Induction of microtubule depolymerization and cytoskeleton disruption in human M21 cells at 10 nM after 16 hrs by immunofluorescence assay
M21 [15] = assay: Induction of cell cycle arrest in human M21 cells assessed as cells accumulation at subG1 phase at 10 nM after 24 hrs by flow cytometry (reference value: 1.2%); type: functional
M21 [16] = assay: Induction of cell cycle arrest in human M21 cells assessed as cells accumulation at G2/M phase at 760 nM after 24 hrs by flow cytometry (reference value: 22.1%); type: functional
M21 [17] = assay: Induction of cell cycle arrest in human M21 cells assessed as cells accumulation at S phase at 760 nM after 24 hrs by flow cytometry (reference value: 22.2%); type: functional
[18] = target: T1, Tubulin beta (Homo sapiens); assay: Binding affinity to Tubulin beta in human M21 cells assessed as tubulin acylation at 3100 nM after 24 hrs by electrophoretic mobility shift assay; type: cell-based
M21 [19] = assay: Induction of microtubule depolymerization and cytoskeleton disruption in human M21 cells at 760 nM after 16 hrs by immunofluorescence assay
[20] = target: T1, Tubulin beta (Homo sapiens); assay: Binding affinity to Tubulin beta in human M21 cells assessed as tubulin acylation at 1500 nM after 24 hrs by electrophoretic mobility shift assay; type: cell-based
M21 [21] = assay: Induction of cell cycle arrest in human M21 cells assessed as cells accumulation at subG1 phase at 760 nM after 24 hrs by flow cytometry (reference value: 1.2%); type: functional
M21 [22] = assay: Induction of cell cycle arrest in human M21 cells assessed as cells accumulation at G0/G1 phase at 760 nM after 24 hrs by flow cytometry (reference value: 54.5%); type: functional
M21 [23] = assay: Induction of cell cycle arrest in human M21 cells assessed as cells accumulation at S phase at 24 nM after 24 hrs by flow cytometry (reference value: 22.2%); type: functional
M21 [24] = assay: Induction of cell cycle arrest in human M21 cells assessed as cells accumulation at G2/M phase at 24 nM after 24 hrs by flow cytometry (reference value: 22.1%); type: functional
M21 [25] = assay: Induction of cell cycle arrest in human M21 cells assessed as cells accumulation at subG1 phase at 24 nM after 24 hrs by flow cytometry (reference value: 1.2%); type: functional
M21 [26] = assay: Induction of microtubule depolymerization and cytoskeleton disruption in human M21 cells at 24 nM after 24 hrs by immunofluorescence assay; type: functional, cell-based
M21 [27] = assay: Induction of cell cycle arrest in human M21 cells assessed as cells accumulation at G0/G1 phase at 24 nM after 24 hrs by flow cytometry (reference value: 54.5%); type: functional
[28] = target: T1, Tubulin beta (Homo sapiens); assay: Inhibition of N,N-ethylene-bis(iodoacetamide) binding to Tubulin beta colchicines-binding site in human M21 cells assessed as adduct formation at 100000 nM by Western blot analysis; type: cell-based

Question: What does the source list for Cc1cc(C)cc(/C=C\c2ccc(N3CCNC3=O)cc2)c1?
Answer: IC50 (M21 [1]): 0.01 µM; inhibition [2]: Active; IC50 [3]: 0.015 µM; Activity (M21 [4]): 5.4%; inhibition [5]: Active; Activity (M21 [6]): 78.4%; inhibition [7]: Active; Activity (M21 [8]): Active; IC50 (HT-29): 0.0084 µM; Activity (M21 [9]): 8%; IC50 (MCF7): 0.023 µM; Activity (M21 [10]): 8.2%

Question: What does the source list for CCNC(=O)Nc1ccc(/C=C/c2cc(OC)c(OC)c(OC)c2)cc1?
Answer: IC50 (M21 [1]): 29 µM; IC50 [3]: 16 µM; IC50 (HT-29): 12 µM; IC50 (MCF7): 17 µM

Question: For CCNC(=O)Nc1ccc(/C=C\c2cc(OC)c(OC)c(OC)c2)cc1, which IC50 (M21 [1]) is on record?
Answer: 21 µM

Question: And the IC50 [3]?
Answer: 29 µM

Question: And the IC50 (HT-29)?
Answer: 21 µM

Question: What about the IC50 (MCF7) of the same molecule?
Answer: 21 µM

Question: Which Activity (M21 [11]) does the source give for COc1cc(/C=C\c2ccc(N3CCNC3=O)cc2)cc(OC)c1OC here?
Answer: 6.1%

Question: And the IC50 (M21 [1])?
Answer: 0.0024 µM

Question: What about the inhibition [2] of the same molecule?
Answer: Active

Question: And the IC50 [3]?
Answer: 0.0023 µM

Question: And the inhibition [5]?
Answer: Active

Question: And the Activity (M21 [12])?
Answer: 84.6%

Question: And the inhibition [7]?
Answer: Active

Question: And the Activity (M21 [13])?
Answer: 4.2%

Question: And the IC50 (HT-29)?
Answer: 0.0017 µM

Question: And the Activity (M21 [14])?
Answer: Active

Question: What about the Activity (M21 [15]) of the same molecule?
Answer: 5.1%

Question: What about the IC50 (MCF7) of the same molecule?
Answer: 0.0026 µM

Question: Which Activity (M21 [16]) does the source give for O=C(NCCCl)Nc1ccc(/C=C\c2cccc(Cl)c2)cc1 here?
Answer: 92%

Question: And the Activity (M21 [17])?
Answer: 3.7%

Question: And the IC50 (M21 [1])?
Answer: 0.17 µM

Question: And the IC50 [3]?
Answer: 0.17 µM

Question: And the Activity [18]?
Answer: Active

Question: What about the Activity (M21 [19]) of the same molecule?
Answer: Active

Question: And the Activity [20]?
Answer: Active

Question: What about the Activity (M21 [21]) of the same molecule?
Answer: 2.2%

Question: What about the Activity (M21 [22]) of the same molecule?
Answer: 2.1%

Question: What about the IC50 (HT-29) of the same molecule?
Answer: 0.13 µM

Question: What about the IC50 (MCF7) of the same molecule?
Answer: 0.2 µM

Question: Which results are given for CCNC(=O)Nc1ccc(/C=C\c2cc(C)cc(C)c2)cc1?
Answer: IC50 (M21 [1]): 16 µM; IC50 [3]: 15 µM; IC50 (HT-29): 11 µM; IC50 (MCF7): 17 µM

Question: Which IC50 (M21 [1]) does the source give for CCNC(=O)Nc1ccc(/C=C/c2cc(C)cc(C)c2)cc1 here?
Answer: > 20 µM

Question: And the IC50 [3]?
Answer: > 20 µM

Question: What about the IC50 (HT-29) of the same molecule?
Answer: > 20 µM

Question: What about the IC50 (MCF7) of the same molecule?
Answer: 20 µM

Question: Which results are given for COc1cc2c(c(OC)c1OC)-c1ccc(OC)c(=O)cc1[C@@H](NC(C)=O)CC2 [COLCHICINE]?
Answer: Activity (M21 [23]): 11.8%; Activity (M21 [24]): 57.9%; Activity (M21 [25]): 2.4%; Activity (M21 [26]): Active; Activity (M21 [27]): 27.9%

Question: Which results are given for O=C(NCCCl)Nc1ccc(/C=C/c2cccc(Cl)c2)cc1?
Answer: IC50 (M21 [1]): > 20 µM; IC50 [3]: > 20 µM; IC50 (HT-29): 12 µM; IC50 (MCF7): 20 µM

Question: Which results are given for COc1cc(/C=C/c2ccc(N3CCNC3=O)cc2)cc(OC)c1OC?
Answer: IC50 (M21 [1]): 0.55 µM; inhibition [28]: Active; IC50 [3]: 0.4 µM; IC50 (HT-29): 0.37 µM; IC50 (MCF7): 0.54 µM

Source: ChEMBL document CHEMBL3588763, “Styryl-N-phenyl-N'-(2-chloroethyl)ureas and styrylphenylimidazolidin-2-ones as new potent microtubule-disrupting agents using combretastatin A-4 as model” (Eur J Med Chem, 2015)
